{
  "source": "ChEMBL document CHEMBL4325910",
  "about": "“Design and synthesis of rosiglitazone-ferulic acid-nitric oxide donor trihybrids for improving glucose tolerance” (Eur J Med Chem, 2019)",
  "key": {"[1]": {"assay": "Metabolic stability in Sprague-Dawley rat plasma after 24 hrs by HPLC analysis"}, "Platelet [2]": {"system": "Platelet", "assay": "Antiplatelet activity in platelet rich plasma (unknown origin) assessed as inhibition of ADP-induced platelet aggregation at 1 mM relative to control", "format": "functional"}, "Platelet [3]": {"system": "Platelet", "assay": "Antiplatelet activity in platelet rich plasma (unknown origin) assessed as inhibition of ADP-induced platelet aggregation at 4 mM relative to control", "format": "functional"}, "Mus musculus [4]": {"system": "Mus musculus", "assay": "Cardioprotective activity in db/db BKS.Cg-Dock7m +/+ Leprdb/J mouse assessed as decrease in serum cTnI level at 27 umol/kg, po administered as daily dose via gavage for 18 days by ELISA", "format": "functional, organism-based", "summary_of_the_method": "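db/db mice were gavaged daily for 18 days in 0.5% CMC-Na, with vehicle-treated model and C57BL/6 control groups. Tail vein blood was collected and serum TNF-α and cTnI measured by commercial ELISA kits. Six individual experiments, mean ± SD, one-way ANOVA.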"}, "Platelet [5]": {"system": "Platelet", "assay": "Antiplatelet activity in platelet rich plasma (unknown origin) assessed as inhibition of arachidonic acid-induced platelet aggregation at 8 mM relative to control", "format": "functional"}, "3T3-L1 [6]": {"system": "3T3-L1", "assay": "Inhibition of ROS production in TNF-alpha-induced insulin resistant mouse 3T3L1 cells at 10 uM after 48 hrs in presence of nitric oxide scavenger C-PTIO by DCFH-DA dye-based fluorescence assay", "format": "functional, cell-based"}, "Platelet [7]": {"system": "Platelet", "assay": "Antiplatelet activity in platelet rich plasma (unknown origin) assessed as inhibition of arachidonic acid-induced platelet aggregation at 4 mM relative to control", "format": "functional"}, "[8]": {"assay": "Metabolic stability in Sprague-Dawley rat plasma after 0.5 hrs by HPLC analysis", "format": "ADME, cell-free", "summary_of_the_method": "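Compound (100 μM final; 100 mM DMSO stock diluted 1:1000) was incubated in triplicate in SD rat plasma at 37 °C with shaking for 0–24 h. Acetonitrile (3 volumes) was added, samples centrifuged and supernatants run on HPLC. Gradient was ammonium acetate pH 3.5/acetonitrile, 1.0 mL/min, detection at 254 nm.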"}, "[9]": {"assay": "Metabolic stability in simulated intestinal fluid at pH 6.8 measured immediately after compound addition by HPLC analysis", "format": "ADME", "conditions": "read-out: Stability", "summary_of_the_method": "(§1)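 Gastric fluid was 1% pepsin in water, pH 1.5. Intestinal fluid was 1% trypsin with 0.68% KH2PO4, pH 6.8. Compound (100 mM DMSO stock) was diluted 1:1000 into each, in triplicate. Incubation was at 37 °C for 0, 2, 4, 6, 16 or 24 h. Acetonitrile (3 volumes) stopped it, then HPLC at 254 nm.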"}, "[10]": {"assay": "Metabolic stability in simulated gastric fluid at pH 1.5 measured after 2 hrs by HPLC analysis", "format": "ADME", "conditions": "read-out: Stability", "summary_of_the_method": "as §1"}, "Platelet [11]": {"system": "Platelet", "assay": "Antiplatelet activity in platelet rich plasma (unknown origin) assessed as inhibition of ADP-induced platelet aggregation at 0.2 mM relative to control", "format": "functional"}, "[12]": {"assay": "Toxicity in ICR mouse assessed mouse mortality at 2000 mg/kg, po administered as single dose via gavage treated on day 1 and measured daily up to 14 days", "format": "organism-based", "conditions": "in vivo, 336 h", "summary_of_the_method": "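Mice of both sexes, 7 weeks old, were randomized and given one oral gavage dose on day 1. Dose levels were 500, 1000, 2000, 3000, 4000 or 5000 mg/kg, or 2000, 4000 and 5000 mg/kg, with n = 10 per group. Behaviour, health and mortality were checked daily for 14 days, and total deaths were counted on day 14. LD50 was calculated with 95% confidence limits.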"}, "3T3-L1 [13]": {"system": "3T3-L1", "assay": "Induction of nitric oxide production in TNF-alpha-induced insulin resistant mouse 3T3L1 cells at 3 to 10 uM after 0.5 to 6 hrs by DAF-FM-2DA dye based fluorescence assay", "format": "functional, cell-based", "summary_of_the_method": "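Insulin-resistant 3T3-L1 adipocytes (TNF-α 4 ng/mL, 4 days) were treated for varying times, with or without 20 μM C-PTIO. Vehicle was DMSO 0.1% or NaOH 10 μM. Cells were washed in KRP, loaded with 10 μM DAF-FM-2DA in pH 7.4 PBS at 37 °C for 30 min, and read at Ex/Em 485/515 nm. Three experiments.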"}, "3T3-L1 [14]": {"system": "3T3-L1", "assay": "Induction of nitric oxide mediated increase in insulin-stimulated 2-NBDG uptake in TNF-alpha-induced insulin resistant mouse 3T3L1 cells at 3 to 10 uM preincubated for 48 hrs followed by 2-NBDG addition measured after 30 mins in presence of insulin by fluorescence assay", "format": "functional, cell-based", "summary_of_the_method": "(§2)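 Day-8 differentiated 3T3-L1 adipocytes received TNF-α (4 ng/mL) daily for 4 days. They were pretreated in triplicate for 48 h (C-PTIO 20 μM where indicated), then given 100 μM 2-NBDG at 37 °C for 30 min in the dark, with or without insulin. After KRP washes, fluorescence was read at Ex/Em 485/515 nm. Three experiments, mean ± SD.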"}, "3T3-L1 [15]": {"system": "3T3-L1", "assay": "Induction of nitric oxide mediated increase in insulin-stimulated 2-NBDG uptake in TNF-alpha-induced insulin resistant mouse 3T3L1 cells at 3 to 10 uM preincubated for 48 hrs followed by 2-NBDG addition measured after 30 mins in presence of nitric oxide scavenger C-PTIO by fluorescence assay", "format": "functional, cell-based", "summary_of_the_method": "as §2"}, "Mus musculus [16]": {"system": "Mus musculus", "assay": "Antidiabetic activity in spontaneous db/db BKS.Cg-Dock7m +/+ Leprdb/J mouse assessed as decrease in blood glucose AUC at 10 to 20 mg/kg, po administered as daily dose via gavage for 18 days measured on day 12 up to 120 mins post glucose challenge by oral glucose tolerance test", "format": "functional, organism-based", "summary_of_the_method": "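Male db/db mice (BKS.Cg-Dock7m +/+ Leprdb/J), 6 weeks old on purchase, randomized, n=8 per group. Dosed by gavage in 0.5% CMC-Na daily for 18 consecutive days. Vehicle-dosed db/db and C57BL/6 mice served as model and control. Fasting glucose was read by glucometer every three days. On day 12, after an overnight fast, 2 g/kg glucose was given orally. Blood glucose was read at 0–120 min and AUC calculated. Mean ± SEM.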"}, "3T3-L1 [17]": {"system": "3T3-L1", "assay": "Inhibition of ROS production in TNF-alpha-induced insulin resistant mouse 3T3L1 cells at 3 to 10 uM after 48 hrs by DCFH-DA dye-based fluorescence assay", "format": "functional, cell-based"}, "[18]": {"assay": "Metabolic stability in simulated gastric fluid at pH 1.5 measured after 4 hrs by HPLC analysis", "format": "ADME", "conditions": "read-out: Stability", "summary_of_the_method": "as §1"}, "Platelet [19]": {"system": "Platelet", "assay": "Antiplatelet activity in platelet rich plasma (unknown origin) assessed as inhibition of arachidonic acid-induced platelet aggregation at 0.8 mM relative to control", "format": "functional"}, "[20]": {"assay": "Metabolic stability in simulated gastric fluid at pH 1.5 measured immediately after compound addition by HPLC analysis", "format": "ADME", "conditions": "read-out: Stability", "summary_of_the_method": "as §1"}, "[21]": {"assay": "Metabolic stability in simulated intestinal fluid at pH 6.8 measured after 2 hrs by HPLC analysis", "format": "ADME", "conditions": "read-out: Stability", "summary_of_the_method": "as §1"}, "3T3-L1 [22]": {"system": "3T3-L1", "assay": "Induction of GSH level in TNF-alpha-induced insulin resistant mouse 3T3L1 cells at 3 to 10 uM after 48 hrs", "format": "functional, cell-based", "summary_of_the_method": "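3T3-L1 preadipocytes were differentiated, and mature adipocytes made insulin resistant with TNF-α (4 ng/mL) daily for 4 days. Cells were then treated in triplicate for 48 h, with or without 20 μM C-PTIO. Lysate GSH, SOD and MDA were measured with kits. Three experiments, mean ± SD.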"}, "[23]": {"assay": "Metabolic stability in simulated intestinal fluid at pH 6.8 measured after 24 hrs by HPLC analysis", "format": "ADME", "conditions": "read-out: Stability", "summary_of_the_method": "as §1"}},
  "note": "Active and inactive are the calls of the source. The rule behind the calls is not given here.",
  "data": [
    {"smiles": "CN(CCOc1ccc(CC2SC(=O)NC2=O)cc1)c1ccccn1", "note": "(stereo not drawn) [ROSIGLITAZONE]", "values": [
      {"measurement": "Stability", "setting": "[1]", "result": 39, "unit": "%"},
      {"measurement": "inhibition at 1000 µM", "setting": "Platelet [2]", "result": 6.1, "unit": "%"},
      {"measurement": "inhibition at 4000 µM", "setting": "Platelet [3]", "result": 43.1, "unit": "%"},
      {"measurement": "Activity", "setting": "Mus musculus [4]", "result": "Active"},
      {"measurement": "inhibition at 8000 µM", "setting": "Platelet [5]", "result": 54.4, "unit": "%"},
      {"measurement": "inhibition", "setting": "3T3-L1 [6]", "result": "inactive"},
      {"measurement": "inhibition at 4000 µM", "setting": "Platelet [7]", "result": 42.2, "unit": "%"},
      {"measurement": "Stability", "setting": "[8]", "result": 20, "unit": "%"}
    ]},
    {"smiles": "CCN(CC)/[N+]([O-])=N/OCOC(=O)/C=C/c1ccc(OC(=O)OCN2C(=O)SC(Cc3ccc(OCCN(C)c4ccccn4)cc3)C2=O)c(OC)c1", "note": "(stereo not drawn)", "values": [
      {"measurement": "remaining at 0 h", "setting": "[9]", "result": 100, "unit": "%"},
      {"measurement": "remaining at 2 h", "setting": "[10]", "result": 99.8, "unit": "%"},
      {"measurement": "inhibition at 200 µM", "setting": "Platelet [11]", "result": 9.9, "unit": "%"},
      {"measurement": "Activity", "setting": "[12]", "result": "Non-Toxic"},
      {"measurement": "Activity", "setting": "3T3-L1 [13]", "result": "Active"},
      {"measurement": "Activity", "setting": "3T3-L1 [14]", "result": "Active"},
      {"measurement": "Activity", "setting": "3T3-L1 [15]", "result": "inactive"},
      {"measurement": "Activity", "setting": "Mus musculus [16]", "result": "Active"},
      {"measurement": "inhibition", "setting": "3T3-L1 [17]", "result": "Active"},
      {"measurement": "remaining at 4 h", "setting": "[18]", "result": 97, "unit": "%"},
      {"measurement": "inhibition at 800 µM", "setting": "Platelet [19]", "result": 51.6, "unit": "%"},
      {"measurement": "remaining at 0 h", "setting": "[20]", "result": 100, "unit": "%"},
      {"measurement": "remaining at 2 h", "setting": "[21]", "result": 97.7, "unit": "%"},
      {"measurement": "Activity", "setting": "3T3-L1 [22]", "result": "Active"},
      {"measurement": "remaining at 24 h", "setting": "[23]", "result": 75.5, "unit": "%"}
    ]}
  ]
}
